Test results reported in ChEMBL document CHEMBL3421533, “The Discovery of Orally Bioavailable Tyrosine Threonine Kinase (TTK) Inhibitors: 3-(4-(heterocyclyl)phenyl)-1H-indazole-5-carboxamides as Anticancer Agents” (J Med Chem, 2015).
Blank lines part the entries; values can stand above or below the molecule they belong to. Activity calls are given as the source filed them. The rule behind the calls is not given here.

Legend:
[1] = Antitumor activity against human HCT116 cells xenografted in nude mouse assessed as tumor growth inhibition at 30 mg/kg, po qd administered for 21 days measured on day 22 relative to vehicle-treated control; format: functional; settings: HCT-116, read-out: TGI
[2] = molecular target: T1, Dual specificity protein kinase TTK (Homo sapiens, UniProt P33981); experiment: Inhibition of TTK (unknown origin) using p38 MAPK as substrate by fluorescence assay
T1 sequence (P33981 whole entry): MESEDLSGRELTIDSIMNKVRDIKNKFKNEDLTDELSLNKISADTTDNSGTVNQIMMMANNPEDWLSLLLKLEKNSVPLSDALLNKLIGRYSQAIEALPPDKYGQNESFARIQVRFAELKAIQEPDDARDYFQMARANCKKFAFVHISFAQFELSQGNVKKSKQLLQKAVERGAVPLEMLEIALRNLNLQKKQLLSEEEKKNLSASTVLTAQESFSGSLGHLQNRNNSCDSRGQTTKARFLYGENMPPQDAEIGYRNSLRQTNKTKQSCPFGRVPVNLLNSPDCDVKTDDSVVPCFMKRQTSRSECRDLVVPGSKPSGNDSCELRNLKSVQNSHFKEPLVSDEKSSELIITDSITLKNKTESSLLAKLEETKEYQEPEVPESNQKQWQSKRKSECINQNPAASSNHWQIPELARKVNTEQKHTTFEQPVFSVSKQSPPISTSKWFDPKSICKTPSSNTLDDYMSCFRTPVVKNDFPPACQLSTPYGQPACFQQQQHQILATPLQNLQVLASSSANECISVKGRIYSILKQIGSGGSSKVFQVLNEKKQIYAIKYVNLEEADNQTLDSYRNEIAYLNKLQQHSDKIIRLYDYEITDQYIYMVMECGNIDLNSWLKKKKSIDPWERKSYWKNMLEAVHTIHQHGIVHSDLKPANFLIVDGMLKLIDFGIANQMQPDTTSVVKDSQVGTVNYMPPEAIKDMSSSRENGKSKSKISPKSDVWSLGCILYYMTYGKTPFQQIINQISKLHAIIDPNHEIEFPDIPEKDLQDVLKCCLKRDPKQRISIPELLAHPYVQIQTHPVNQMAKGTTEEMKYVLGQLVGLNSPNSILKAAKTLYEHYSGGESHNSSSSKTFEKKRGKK

[3] = Cell cycle arrest in human HCT116 cells assessed as 8N cells at 0.05 uM measured at 48 hrs by flow cytometric analysis relative to control; format: functional, cell-based; settings: HCT-116
Summary of the method: (§1)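 HCT116 cells in 6-well plates were exposed to compound or DMSO for 48 h at 37 °C, 5% CO₂. Cells were trypsinized, fixed in cold 70% ethanol and stained overnight at 4 °C with 50 μg/mL propidium iodide plus RNaseA. DNA content was read by flow cytometry, and 8N and 16N fractions were normalized to the DMSO control.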

[4] = Cell cycle arrest in human HCT116 cells assessed as 16N cells at 0.05 uM measured at 48 hrs by flow cytometric analysis relative to control; format: functional, cell-based; settings: HCT-116; summary of the method: as §1
[5] = Cell cycle arrest in human HCT116 cells assessed as 8N cells at 0.1 uM measured at 48 hrs by flow cytometric analysis relative to control; format: functional, cell-based; settings: HCT-116; summary of the method: as §1
[6] = Cell cycle arrest in human HCT116 cells assessed as 16N cells at 0.1 uM measured at 48 hrs by flow cytometric analysis relative to control; format: functional, cell-based; settings: HCT-116; summary of the method: as §1
[7] = Cell cycle arrest in human HCT116 cells assessed as 8N cells at 0.2 uM measured at 48 hrs by flow cytometric analysis relative to control; format: functional, cell-based; settings: HCT-116; summary of the method: as §1
[8] = Cell cycle arrest in human HCT116 cells assessed as 16N cells at 0.2 uM measured at 48 hrs by flow cytometric analysis relative to control; format: functional, cell-based; settings: HCT-116; summary of the method: as §1
[9] = Cell cycle arrest in human HCT116 cells assessed as 8N cells at 0.5 uM measured at 48 hrs by flow cytometric analysis relative to control; format: functional, cell-based; settings: HCT-116; summary of the method: as §1
[10] = Cell cycle arrest in human HCT116 cells assessed as 16N cells at 0.5 uM measured at 48 hrs by flow cytometric analysis relative to control; format: functional, cell-based; settings: HCT-116; summary of the method: as §1
[11] = Cell cycle arrest in human HCT116 cells assessed as 8N cells at 1 uM measured at 48 hrs by flow cytometric analysis relative to control; format: functional, cell-based; settings: HCT-116; summary of the method: as §1
[12] = Cell cycle arrest in human HCT116 cells assessed as 16N cells at 1 uM measured at 48 hrs by flow cytometric analysis relative to control; format: functional, cell-based; settings: HCT-116; summary of the method: as §1
[13] = Cell cycle arrest in human HCT116 cells assessed as 8N cells at 3 uM measured at 48 hrs by flow cytometric analysis relative to control; format: functional, cell-based; settings: HCT-116; summary of the method: as §1
[14] = Cell cycle arrest in human HCT116 cells assessed as 16N cells at 3 uM measured at 48 hrs by flow cytometric analysis relative to control; format: functional, cell-based; settings: HCT-116; summary of the method: as §1
HCT-116 [15] = experiment: Induction of cytokinesis with gain or loss in chromosomes in human HCT116 cells at 500 nM after 28 hrs by DAPI-staining based fluorescence microscopic analysis; format: functional, cell-based
HCT-116 [16] = experiment: Cytotoxicity against human HCT116 cells assessed as decrease in cell viability after 24 hrs; format: functional, cell-based
HCT-116 [17] = experiment: Induction of apoptosis in human HCT116 cells assessed as induction of PARP cleavage after 24 hrs; format: functional, cell-based
[18] = Induction of apoptosis in human HCT116 cells assessed as upregulation of phospho-H2AX level after 24 hrs; format: functional, cell-based; settings: HCT-116
[19] = Induction of apoptosis in human HCT116 cells assessed as upregulation of p53 level after 24 hrs; format: functional, cell-based; settings: HCT-116
[20] = molecular target: T1, Dual specificity protein kinase TTK; experiment: Inhibition of amino terminal GST-fused full length human TTK using His6-SUMO-TTK-N as substrate preincubated for 15 mins prior to ATP addition by indirect ELISA detection system
MDA-MB-468 = experiment: Cytotoxicity against human MDA-MB-468 cells after 5 days by sulforhodamine B assay; format: functional
Summary of the method: (§2)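 Cancer lines were seeded at 800–6000 cells per well according to growth rate, 24 h before compound overlay. After culture, cells were fixed in situ and stained with sulforhodamine B. GI50 values were derived by curve fitting.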

[21] = Cytotoxicity against human OVCAR3 cells after 5 days by sulforhodamine B assay; format: functional, OVCAR-3
[22] = molecular target: Aurora kinase B/Inner centromere protein (Homo sapiens, UniProt Q96GD4); experiment: Inhibition of AURKB/INCENP (unknown origin) preincubated for 15 mins prior to ATP addition by FRET-based homogenous assay; format: protein-complex assay
Sequence of Aurora kinase B/Inner centromere protein (Q96GD4 whole entry): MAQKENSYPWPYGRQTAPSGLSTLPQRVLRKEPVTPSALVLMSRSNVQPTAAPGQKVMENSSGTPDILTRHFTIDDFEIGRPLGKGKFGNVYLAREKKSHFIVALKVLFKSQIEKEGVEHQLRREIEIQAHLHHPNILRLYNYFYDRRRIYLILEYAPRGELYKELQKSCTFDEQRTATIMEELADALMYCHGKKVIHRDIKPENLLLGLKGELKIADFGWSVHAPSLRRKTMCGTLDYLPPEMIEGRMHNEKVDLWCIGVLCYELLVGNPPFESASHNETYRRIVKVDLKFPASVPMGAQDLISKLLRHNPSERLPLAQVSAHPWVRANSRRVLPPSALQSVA
Sequence of Aurora kinase B/Inner centromere protein (Q9NQS7 whole entry, further chain): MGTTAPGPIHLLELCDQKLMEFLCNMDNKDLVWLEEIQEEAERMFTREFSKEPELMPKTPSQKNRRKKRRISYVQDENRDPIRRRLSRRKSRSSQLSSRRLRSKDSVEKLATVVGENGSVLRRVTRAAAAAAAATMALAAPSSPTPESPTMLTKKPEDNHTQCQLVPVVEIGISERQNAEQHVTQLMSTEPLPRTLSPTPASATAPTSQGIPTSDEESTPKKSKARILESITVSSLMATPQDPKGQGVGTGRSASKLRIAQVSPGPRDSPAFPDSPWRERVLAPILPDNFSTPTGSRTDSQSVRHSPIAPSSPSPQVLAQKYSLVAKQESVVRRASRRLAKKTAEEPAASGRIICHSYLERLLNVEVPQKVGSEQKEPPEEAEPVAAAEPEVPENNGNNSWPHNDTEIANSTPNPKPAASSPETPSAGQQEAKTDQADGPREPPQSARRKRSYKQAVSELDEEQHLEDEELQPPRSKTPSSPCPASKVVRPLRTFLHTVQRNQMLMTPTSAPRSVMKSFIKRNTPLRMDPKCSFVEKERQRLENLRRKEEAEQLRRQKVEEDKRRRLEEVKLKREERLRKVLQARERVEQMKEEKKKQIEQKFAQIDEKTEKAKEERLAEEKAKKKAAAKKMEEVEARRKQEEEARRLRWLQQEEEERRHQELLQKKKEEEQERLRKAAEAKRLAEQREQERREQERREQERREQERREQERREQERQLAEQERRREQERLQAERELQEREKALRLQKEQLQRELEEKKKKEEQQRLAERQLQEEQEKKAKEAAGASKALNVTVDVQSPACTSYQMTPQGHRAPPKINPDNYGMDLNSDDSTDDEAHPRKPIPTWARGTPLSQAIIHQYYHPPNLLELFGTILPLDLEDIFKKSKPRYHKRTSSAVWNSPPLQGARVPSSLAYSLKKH
Summary of the method: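 The enzyme was AURKB/INCENP in a FRET-based homogeneous assay run to kit specifications, with ATP at 128 μM. […] Each IC50 came from a single determination, reported with its standard fitting error.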

Cytochrome P450 3A4 = Cytochrome P450 3A4 (Homo sapiens, UniProt P08684); experiment: Inhibition of human CYP3A4 using BFC as substrate preincubated for 10 mins followed by enzyme/substrate addition measured after 30 mins by fluorescence assay; format: ADME
Sequence of Cytochrome P450 3A4 (P08684 whole entry): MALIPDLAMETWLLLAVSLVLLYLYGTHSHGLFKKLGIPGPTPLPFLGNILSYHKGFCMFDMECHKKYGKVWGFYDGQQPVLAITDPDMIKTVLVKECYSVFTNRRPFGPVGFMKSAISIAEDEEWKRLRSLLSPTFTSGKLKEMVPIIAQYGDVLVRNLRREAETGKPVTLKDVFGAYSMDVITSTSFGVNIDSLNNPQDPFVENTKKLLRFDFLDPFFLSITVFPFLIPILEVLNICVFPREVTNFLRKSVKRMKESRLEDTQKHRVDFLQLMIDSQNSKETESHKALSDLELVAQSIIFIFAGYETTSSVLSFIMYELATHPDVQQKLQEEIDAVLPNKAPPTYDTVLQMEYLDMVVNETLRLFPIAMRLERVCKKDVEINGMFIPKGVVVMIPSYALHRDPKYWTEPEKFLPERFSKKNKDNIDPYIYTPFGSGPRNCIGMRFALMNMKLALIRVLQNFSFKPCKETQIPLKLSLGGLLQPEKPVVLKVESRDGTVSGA

Mus musculus [23] = experiment: Cmax in athymic CD1 nude mouse at 10 mg/kg, po by LC-MS/MS analysis; format: ADME, organism-based; set-up: dose 10 mg/kg, route oral; settings: in vivo
Mus musculus [24] = experiment: AUCinfinity in athymic CD1 nude mouse at 10 mg/kg, po by LC-MS/MS analysis; format: ADME, organism-based, Plasma; set-up: time infinity, dose 10 mg/kg, route oral; settings: in vivo
[25] = Clearance in Sprague-Dawley rat at 1 mg/kg, iv by LC-MS/MS analysis; format: ADME, organism-based; set-up: dose 1 mg/kg, route intravenous; settings: in vivo
[26] = Half life in Sprague-Dawley rat at 1 mg/kg, iv by LC-MS/MS analysis; format: ADME, organism-based; set-up: dose 1 mg/kg, route intravenous; settings: in vivo
[27] = AUCinfinity in Sprague-Dawley rat at 1 mg/kg, iv by LC-MS/MS analysis; format: ADME, organism-based; set-up: time infinity, dose 1 mg/kg, route intravenous; settings: plasma
[28] = AUCinfinity in Sprague-Dawley rat at 5 mg/kg, po by LC-MS/MS analysis; format: ADME, organism-based; set-up: time infinity, dose 5 mg/kg, route oral; settings: plasma
[29] = Oral bioavailability in Sprague-Dawley rat at 5 mg/kg by LC-MS/MS analysis; format: ADME, organism-based; settings: in vivo
[30] = Toxicity in po dosed athymic CD1 nude mouse assessed as body weight loss in excess 20% and deemed moribund administered as qd for 21 days measured 3 times per week during compound dosing; format: organism-based; settings: in vivo
[31] = Antitumor activity against human HCT116 cells xenografted in athymic CD1 nude mouse assessed as tumor growth inhibition at 100 mg/kg, po qd administered for 21 days measured 3 times per week during compound dosing relative to vehicle-treated control; format: functional; settings: HCT-116, 504 h, read-out: TGI
Summary of the method: (§3)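 HCT116 cells (5 million) were injected subcutaneously into the right flank of 6–8 week old female athymic CD-1 nude mice. At a mean tumor volume of 80–120 mm³, mice were randomized (n = 8). Dosing was oral, daily for 21 days, in 10% NMP/40% PEG400/50% DI water, at the MTD and ~2/3 MTD. Tumors were measured three times weekly, volume x²y/2, and TGI was taken against vehicle.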

[32] = Antitumor activity against human HCT116 cells xenografted in athymic CD1 nude mouse assessed as tumor growth inhibition at 150 mg/kg, po qd administered for 21 days measured 3 times per week during compound dosing relative to vehicle-treated control; format: functional; settings: HCT-116, 504 h, read-out: TGI; summary of the method: as §3
[33] = Cytotoxicity against human HCT116 cells after 5 days by sulforhodamine B assay; format: functional, HCT-116; summary of the method: as §2
Liver = experiment: Half life in mouse liver microsomes at 1 uM by LC-MS analysis; format: ADME; settings: microsomes, 1 µM
Liver microsome = experiment: Half life in rat liver microsomes at 1 uM by LC-MS analysis; format: ADME; settings: microsomes, 1 µM

Structure (SMILES): Cc1cc(N2CCOCC2)ccc1Nc1nc(NC2CCCCC2)c2nc[nH]c2n1
inhibition in vivo at 30 mg/kg [1]: 49%

IC50 [2]: 13 nM
Structure (SMILES): CC(C)(O)CNc1cc(NC2CCCCC2)nn2c(-c3ccc(C(=O)NC4CC4)cc3)cnc12

Structure (SMILES): O=C(N[C@@H](c1ccccn1)C1CC1)c1ccc2[nH]nc(-c3ccc(N4[C@H]5CC[C@H]4CC(O)C5)cc3)c2c1 (stereo in doubt; 75)
Activity [3]: 1%
Activity [4]: 0%
Activity [5]: 1.8%
Activity [6]: 0.2%
Activity [7]: 5.8%
Activity [8]: 1.4%
Activity [9]: 8.3%
Activity [10]: 2.7%
Activity [11]: 7.9%
Activity [12]: 2.3%
Activity [13]: 9.4%
Activity [14]: 2.9%
Activity (HCT-116 [15]): Active
Activity (HCT-116 [16]): Active
Activity (HCT-116 [17]): Active
Activity [18]: Active
Activity [19]: Active

Structure (SMILES): O=C(N[C@H](c1ccccn1)C1CC1)c1ccc2[nH]nc(-c3ccc(N4[C@H]5CC[C@H]4CC(O)C5)cc3)c2c1 (stereo in doubt; 86)
IC50 [20]: 1.6 nM
GI50 (MDA-MB-468): 90 nM
GI50 [21]: 170 nM
IC50 [22]: 790 nM
IC50 (Cytochrome P450 3A4): 1700 nM
Cmax (Mus musculus [23]): 800 ng/mL
AUC (Mus musculus [24]): 1600 ng·h/mL
clearance [25]: 46 mL/min/kg
half-life [26]: 54 min
AUC(0-inf) [27]: 360 ng·h/mL
AUC(0-inf) [28]: 430 ng·h/mL
bioavailability [29]: 24%
MTD at 504 h [30]: 150 mg/kg
inhibition in vivo at 100 mg/kg [31]: 5%
inhibition in vivo at 150 mg/kg [32]: 53%

Structure (SMILES): O=C(N[C@H](c1ccccn1)C1CCCC1)c1ccc2[nH]nc(-c3ccc(N4[C@H]5CC[C@H]4CC(O)C5)cc3)c2c1 (stereo in doubt; 88)
IC50 [20]: 1.8 nM
GI50 [33]: 38 nM
GI50 (MDA-MB-468): 74 nM
GI50 [21]: 130 nM
IC50 [22]: 6600 nM
IC50 (Cytochrome P450 3A4): 800 nM
t1/2 (Liver): 35 min
t1/2 (Liver microsome): 21 min
